Laboratory results taken from ChEMBL document CHEMBL4265950, “Discovery of furyl/thienyl β-carboline derivatives as potent and selective PDE5 inhibitors with excellent vasorelaxant effect” (Eur J Med Chem, 2018).
pEC50, pIC50, pKi: −log10 of the molar value.

How the values were obtained:
[1] = target: T1, cGMP-specific 3',5'-cyclic phosphodiesterase (Homo sapiens, UniProt O76074); experiment: Inhibition of PDE5 (unknown origin)
[2] = target: T1, cGMP-specific 3',5'-cyclic phosphodiesterase; experiment: Inhibition of full length recombinant human N-terminal GST-tagged PDE5A1 expressed in baculovirus infected sf9 cells at 100 nM using FAM-cyclic-3',5-GMP as substrate after 1 hr by fluorescence polarization assay relative to control
Procedure, shortened: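 Single-point test at 100 nM, reported as percent inhibition. Human PDE5 at 15 ng/mL with 100 nM FAM-cGMP in MOPS pH 7.5 buffer (MgCl2, EDTA, BSA, DTT), 1% DMSO final, 60 min at 25 °C. Binding agent added for 1 h, then fluorescence polarization read at […] nm.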

[3] = Stability of the compound in PDE5 enzyme assay condition at 100 uM by HPLC analysis; type: ADME
[4] = target: Cone cGMP-specific 3',5'-cyclic phosphodiesterase subunit alpha' (Homo sapiens, UniProt P51160); experiment: Inhibition of full length recombinant human N-terminal GST-tagged PDE6C expressed in baculovirus infected sf9 cells using […] as substrate after 1 hr by fluorescence polarization assay
[5] = target: Dual 3',5'-cyclic-AMP and -GMP phosphodiesterase 11A (Homo sapiens, UniProt Q9HCR9); experiment: Inhibition of full length recombinant human N-terminal GST-tagged PDE11A4 expressed in baculovirus infected sf9 cells using FAM-cyclic-3',5-AMP as substrate after 1 hr by fluorescence polarization assay
[6] = target: cGMP-inhibited 3',5'-cyclic phosphodiesterase 3B (Homo sapiens, UniProt Q13370); experiment: Inhibition of recombinant human N-terminal GST-tagged PDE3B (592 to end residues) expressed in baculovirus infected sf9 cells using FAM-cyclic-3',5-AMP as substrate after 1 hr by fluorescence polarization assay
Procedure, shortened: (§1)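 Fluorescence polarization assay run at 25 °C for 60 min in 40 mM MOPS pH 7.5, 0.5 mM EDTA, 15 mM MgCl2, 0.15 mg/mL BSA, 1 mM DTT, 0.05% ProClin 200. Contained 15 ng/mL PDE isoform and 100 nM FAM-cGMP or FAM-cAMP according to isoform, with 1% DMSO final. Binding agent added for 1 h at 25 °C; read at […] nm. IC50 from normalized nonlinear dose-response fit.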

Homo sapiens [7] = species: Homo sapiens; experiment: Selectivity index, ratio of IC50 for inhibition of full length recombinant human N-terminal GST-tagged PDE11A4 expressed in baculovirus infected sf9 cells to IC50 for inhibition of full length recombinant human N-terminal GST-tagged PDE5A1 expressed in baculovirus infected sf9 cells
[8] = target: cGMP-specific 3',5'-cyclic phosphodiesterase (Rattus norvegicus) (UniProt O54735); experiment: (§2) Inhibition of PDE5 in Wistar rat mesentric arteries assessed as inhibition of phenylephrine-induced contraction by measuring increase in acetylcholine-induced vasorelaxation by pressure myographic method
Procedure, shortened: (§3)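 Third-order rat mesenteric arteries (110–150 µm), 3–4 mm unbranched segments, cannulated in PSS (pH 7.4, 95% O2/5% CO2). Equilibrated 35 min while pressure was stepped 10→60 mmHg. Checked with 120 mM KCl and acetylcholine, then constricted with 20 µM phenylephrine (norepinephrine in text) and given compounds cumulatively. Ca²⁺-free PSS set maximal dilation. Outer diameter recorded as % relaxation; EC50 from normalized nonlinear fit.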

[9] = target: cGMP-specific 3',5'-cyclic phosphodiesterase (Rattus norvegicus, UniProt O54735); experiment: as §2; procedure, shortened: as §3
[10] = target: 3',5'-cyclic-AMP phosphodiesterase 4A (Homo sapiens, UniProt P27815); experiment: Inhibition of full length recombinant human N-terminal GST-tagged PDE4A1A expressed in baculovirus infected sf9 cells using FAM-cyclic-3',5-AMP as substrate after 1 hr by fluorescence polarization assay
[11] = target: Dual specificity calcium/calmodulin-dependent 3',5'-cyclic nucleotide phosphodiesterase 1A (Homo sapiens, UniProt P54750); experiment: Inhibition of full length recombinant human N-terminal GST-tagged PDE1A expressed in baculovirus infected sf9 cells using FAM-cyclic-3',5-AMP as substrate after 1 hr by fluorescence polarization assay; procedure, shortened: as §1
[12] = target: cGMP-dependent 3',5'-cyclic phosphodiesterase (Homo sapiens, UniProt O00408); experiment: Inhibition of recombinant human N-terminal FLAG-tagged PDE2A (2 to 941 residues) expressed in baculovirus infected sf9 cells using FAM-cyclic-3',5-AMP as substrate after 1 hr by fluorescence polarization assay; procedure, shortened: as §1
Homo sapiens [13] = species: Homo sapiens; experiment: Selectivity index, ratio of IC50 for inhibition of full length recombinant human N-terminal GST-tagged PDE6C expressed in baculovirus infected sf9 cells to IC50 for inhibition of full length recombinant human N-terminal GST-tagged PDE5A1 expressed in baculovirus infected sf9 cells
[14] = target: T1, cGMP-specific 3',5'-cyclic phosphodiesterase; experiment: Inhibition of full length recombinant human N-terminal GST-tagged PDE5A1 expressed in baculovirus infected sf9 cells using FAM-cyclic-3',5-GMP as substrate after 1 hr by fluorescence polarization assay

Chain of cGMP-inhibited 3',5'-cyclic phosphodiesterase 3B (Q13370 whole entry, canonical isoform): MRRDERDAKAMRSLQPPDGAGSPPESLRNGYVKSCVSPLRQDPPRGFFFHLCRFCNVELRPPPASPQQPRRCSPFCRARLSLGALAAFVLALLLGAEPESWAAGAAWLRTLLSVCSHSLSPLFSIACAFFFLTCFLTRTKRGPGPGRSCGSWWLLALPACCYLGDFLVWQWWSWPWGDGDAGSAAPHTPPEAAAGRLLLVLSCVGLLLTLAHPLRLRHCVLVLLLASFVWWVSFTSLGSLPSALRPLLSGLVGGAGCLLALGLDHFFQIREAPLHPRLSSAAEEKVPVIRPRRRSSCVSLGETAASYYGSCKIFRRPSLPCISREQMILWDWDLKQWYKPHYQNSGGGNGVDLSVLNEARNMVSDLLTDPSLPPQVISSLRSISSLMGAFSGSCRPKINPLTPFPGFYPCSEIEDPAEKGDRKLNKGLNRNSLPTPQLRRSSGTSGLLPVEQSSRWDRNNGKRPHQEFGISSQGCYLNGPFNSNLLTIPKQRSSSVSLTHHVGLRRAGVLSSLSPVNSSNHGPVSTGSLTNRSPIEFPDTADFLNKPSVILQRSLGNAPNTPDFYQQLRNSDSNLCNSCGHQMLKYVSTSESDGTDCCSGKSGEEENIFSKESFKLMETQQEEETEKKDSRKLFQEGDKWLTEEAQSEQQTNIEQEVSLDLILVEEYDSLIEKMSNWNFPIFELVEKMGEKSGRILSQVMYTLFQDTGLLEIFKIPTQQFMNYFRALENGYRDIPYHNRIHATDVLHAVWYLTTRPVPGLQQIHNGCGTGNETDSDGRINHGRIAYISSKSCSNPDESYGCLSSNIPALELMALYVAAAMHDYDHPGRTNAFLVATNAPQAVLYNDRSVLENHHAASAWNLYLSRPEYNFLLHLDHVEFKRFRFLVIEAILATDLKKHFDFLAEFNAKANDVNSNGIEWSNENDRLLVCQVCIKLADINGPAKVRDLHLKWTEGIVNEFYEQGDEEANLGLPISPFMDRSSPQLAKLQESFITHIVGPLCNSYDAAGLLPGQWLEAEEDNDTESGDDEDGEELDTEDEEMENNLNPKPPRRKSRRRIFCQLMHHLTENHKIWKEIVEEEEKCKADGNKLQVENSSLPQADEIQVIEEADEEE
Chain of 3',5'-cyclic-AMP phosphodiesterase 4A (P27815 whole entry): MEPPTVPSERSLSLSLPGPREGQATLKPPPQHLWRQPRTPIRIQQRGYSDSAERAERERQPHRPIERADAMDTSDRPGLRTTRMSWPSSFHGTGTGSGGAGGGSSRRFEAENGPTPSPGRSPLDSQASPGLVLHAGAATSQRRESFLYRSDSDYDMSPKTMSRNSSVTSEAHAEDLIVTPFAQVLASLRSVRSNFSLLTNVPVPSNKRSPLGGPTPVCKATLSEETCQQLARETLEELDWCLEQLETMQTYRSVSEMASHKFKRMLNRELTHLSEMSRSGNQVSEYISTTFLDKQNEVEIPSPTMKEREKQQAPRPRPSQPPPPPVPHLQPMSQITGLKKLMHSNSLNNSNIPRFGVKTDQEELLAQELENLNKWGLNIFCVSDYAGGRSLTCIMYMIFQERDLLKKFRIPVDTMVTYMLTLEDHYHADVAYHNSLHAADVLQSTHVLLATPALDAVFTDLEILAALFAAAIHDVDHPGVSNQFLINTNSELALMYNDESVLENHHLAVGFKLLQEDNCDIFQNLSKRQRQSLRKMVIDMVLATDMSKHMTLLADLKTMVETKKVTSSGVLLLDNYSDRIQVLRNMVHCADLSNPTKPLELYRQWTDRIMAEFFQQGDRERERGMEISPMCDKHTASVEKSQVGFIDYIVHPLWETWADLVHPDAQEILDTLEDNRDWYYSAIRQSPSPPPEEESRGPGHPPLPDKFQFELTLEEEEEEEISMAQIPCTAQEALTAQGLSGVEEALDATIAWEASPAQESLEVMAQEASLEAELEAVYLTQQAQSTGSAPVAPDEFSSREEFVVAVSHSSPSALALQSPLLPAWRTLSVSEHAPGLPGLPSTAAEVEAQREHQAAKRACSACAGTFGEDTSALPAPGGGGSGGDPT
Chain of Dual specificity calcium/calmodulin-dependent 3',5'-cyclic nucleotide phosphodiesterase 1A (P54750 whole entry, the tested form may be a part): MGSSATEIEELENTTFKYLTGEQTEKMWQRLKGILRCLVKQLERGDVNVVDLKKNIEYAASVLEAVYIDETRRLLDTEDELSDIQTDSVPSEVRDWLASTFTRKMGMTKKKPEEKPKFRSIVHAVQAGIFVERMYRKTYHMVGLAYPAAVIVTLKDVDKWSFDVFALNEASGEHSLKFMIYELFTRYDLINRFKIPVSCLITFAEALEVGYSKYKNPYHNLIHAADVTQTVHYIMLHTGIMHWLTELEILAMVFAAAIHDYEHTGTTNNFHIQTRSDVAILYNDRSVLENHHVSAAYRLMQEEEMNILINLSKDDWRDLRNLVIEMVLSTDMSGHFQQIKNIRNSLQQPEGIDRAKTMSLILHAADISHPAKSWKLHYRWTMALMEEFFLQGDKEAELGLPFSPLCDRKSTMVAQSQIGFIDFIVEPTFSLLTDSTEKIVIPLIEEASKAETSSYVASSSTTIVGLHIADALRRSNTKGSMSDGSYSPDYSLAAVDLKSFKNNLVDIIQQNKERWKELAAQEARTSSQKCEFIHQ
Chain of Cone cGMP-specific 3',5'-cyclic phosphodiesterase subunit alpha' (P51160 whole entry): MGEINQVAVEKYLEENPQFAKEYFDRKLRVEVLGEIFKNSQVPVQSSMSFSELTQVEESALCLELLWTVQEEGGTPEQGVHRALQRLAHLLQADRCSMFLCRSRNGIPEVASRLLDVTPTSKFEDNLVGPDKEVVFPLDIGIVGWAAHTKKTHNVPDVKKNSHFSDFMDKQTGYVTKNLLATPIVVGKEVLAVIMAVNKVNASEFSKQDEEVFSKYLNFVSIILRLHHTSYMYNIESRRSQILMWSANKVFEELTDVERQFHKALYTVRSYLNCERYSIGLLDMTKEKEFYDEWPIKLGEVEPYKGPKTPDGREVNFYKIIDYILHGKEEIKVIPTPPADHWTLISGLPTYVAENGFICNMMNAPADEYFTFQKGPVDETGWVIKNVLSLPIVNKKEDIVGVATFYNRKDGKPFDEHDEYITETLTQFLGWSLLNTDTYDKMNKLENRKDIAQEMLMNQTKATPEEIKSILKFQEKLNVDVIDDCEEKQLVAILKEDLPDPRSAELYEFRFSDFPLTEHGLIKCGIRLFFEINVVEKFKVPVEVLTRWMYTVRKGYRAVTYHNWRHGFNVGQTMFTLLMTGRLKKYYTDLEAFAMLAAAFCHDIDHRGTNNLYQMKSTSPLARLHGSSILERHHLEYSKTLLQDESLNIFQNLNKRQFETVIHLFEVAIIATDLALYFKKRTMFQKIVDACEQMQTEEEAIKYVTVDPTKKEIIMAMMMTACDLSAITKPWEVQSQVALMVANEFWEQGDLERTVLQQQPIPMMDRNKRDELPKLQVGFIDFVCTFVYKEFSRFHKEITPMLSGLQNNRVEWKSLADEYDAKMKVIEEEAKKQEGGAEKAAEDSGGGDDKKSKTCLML
Chain of cGMP-dependent 3',5'-cyclic phosphodiesterase (O00408 whole entry, the tested form may be a part): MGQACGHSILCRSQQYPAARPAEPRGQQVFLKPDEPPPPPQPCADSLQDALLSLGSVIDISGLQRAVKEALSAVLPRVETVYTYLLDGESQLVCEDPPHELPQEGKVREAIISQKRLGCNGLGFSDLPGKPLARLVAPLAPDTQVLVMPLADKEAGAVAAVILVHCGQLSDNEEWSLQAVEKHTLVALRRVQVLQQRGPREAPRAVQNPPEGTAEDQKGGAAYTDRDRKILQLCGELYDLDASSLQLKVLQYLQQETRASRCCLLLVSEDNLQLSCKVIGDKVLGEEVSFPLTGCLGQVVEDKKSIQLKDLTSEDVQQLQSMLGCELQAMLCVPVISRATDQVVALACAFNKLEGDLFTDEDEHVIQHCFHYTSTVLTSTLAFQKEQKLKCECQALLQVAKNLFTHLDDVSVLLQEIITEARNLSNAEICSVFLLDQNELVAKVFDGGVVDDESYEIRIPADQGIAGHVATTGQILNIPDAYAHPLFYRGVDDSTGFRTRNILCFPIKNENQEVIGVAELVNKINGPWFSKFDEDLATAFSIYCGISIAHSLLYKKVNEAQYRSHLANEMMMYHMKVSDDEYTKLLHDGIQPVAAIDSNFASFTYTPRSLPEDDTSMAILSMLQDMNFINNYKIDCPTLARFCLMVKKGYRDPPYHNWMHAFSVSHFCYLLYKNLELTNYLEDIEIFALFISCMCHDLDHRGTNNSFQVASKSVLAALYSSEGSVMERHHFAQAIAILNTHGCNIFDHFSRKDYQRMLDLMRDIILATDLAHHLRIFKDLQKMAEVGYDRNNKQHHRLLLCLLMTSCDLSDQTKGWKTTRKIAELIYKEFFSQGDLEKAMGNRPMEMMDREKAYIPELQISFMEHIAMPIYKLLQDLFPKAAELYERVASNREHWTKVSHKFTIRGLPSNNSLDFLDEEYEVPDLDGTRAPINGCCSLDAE

Row | Compound | pKi [1] | inhibition [2] [%] | Stability [3] | pIC50 [4] | pIC50 [5] | pIC50 [6] | Ratio IC50 (Homo sapiens [7]) | percent relaxation [8] | pEC50 [9] | pIC50 [10] | pIC50 [11] | pIC50 [12] | Ratio IC50 (Homo sapiens [13]) | pIC50 [14] | pIC50 [1]
1 | COc1ccc(-c2cnc(N3CC(=O)c4c([nH]c5ccccc45)C3c3ccc4c(c3)OCO4)nc2)cc1OC (racemic) | 8.10 |  |  |  |  |  |  |  |  |  |  |  |  |  | 
2 | CCNC(=O)N1[C@H](c2ccc(CC)o2)c2[nH]c3ccccc3c2C[C@@H]1C(=O)OC |  | 46.1 | Stable |  |  |  |  |  |  |  |  |  |  |  | 
3 | CN1CC(=O)N2[C@H](c3ccc(Br)s3)c3[nH]c4ccccc4c3C[C@@H]2C1=O |  | 99.2 |  | 6.87 | 6.66 | < 4.70 | 30 | Dose-dependent effect | 7.26 | < 5.00 | < 4.70 | < 4.70 | 19 | 8.14 | 
4 | CCNC(=O)c1cc2c([nH]c3ccccc32)c(-c2ccc(CC)s2)n1 |  | 47.8 | Stable |  |  |  |  |  |  |  |  |  |  | 6.64 | 
5 | CCc1ccc(C2c3[nH]c4ccccc4c3CCN2c2ccc(-c3ccccn3)cn2)s1 (centres undefined) |  |  |  |  |  |  |  |  |  |  |  |  |  |  | 7.07
6 | CCc1ccc([C@@H]2c3[nH]c4ccccc4c3C[C@H]3C(=O)N(CC)C(=O)N23)s1 |  | 94.1 | Stable | 7.25 | < 6.00 | < 4.70 | > 190 | Dose-dependent effect | 7.24 | < 5.00 | < 4.70 | < 4.70 | 11 | 8.28 | 
7 | c1ccc(CNc2ncnc3sc4c(c23)CCCCC4)cc1 |  |  |  |  |  |  |  |  |  |  |  |  |  |  | 6.72
8 | CCc1ccc([C@@H]2c3[nH]c4ccccc4c3C[C@@H]3C(=O)N(CC)C(=O)N23)s1 |  | 91.4 |  | < 6.00 | 6.77 | < 4.70 | 24 | Dose-dependent effect | 6.99 | < 5.00 | < 4.70 | < 4.70 | > 142 | 8.15 | 
9 | CCN1C(=O)[C@@H]2Cc3c([nH]c4ccccc34)[C@@H](c3ccc(Br)s3)N2C1=O |  |  |  |  |  |  |  |  |  |  |  |  |  |  | 6.80
10 | COc1ccc(CN=c2[nH]c(N3CCC[C@H]3CO)ncc2C(=O)NCc2ncccn2)cc1Cl | 8.30 |  |  |  |  |  |  |  |  |  |  |  |  |  | 
11 | CCc1ccc(C2c3[nH]c4ccccc4c3C(=O)CN2c2ncc(-c3ccc(OC)c(OC)c3)cn2)o1 (centres undefined) |  | 73.3 | Stable | 6.54 | 6.20 |  | 12 |  |  |  |  |  | 5 | 7.28 | 
12 | Cc1ccc([C@@H]2c3[nH]c4ccccc4c3C[C@@H]3C(=O)N(C)CC(=O)N23)s1 |  | 96 |  | < 6.00 | 6.76 | < 4.70 | 20 | Dose-dependent effect | 7.15 | < 5.00 | < 4.70 | < 4.70 | > 115 | 8.06 | 
13 | CCCCCN1C(=O)[C@@H]2Cc3c([nH]c4ccccc34)[C@@H](c3ccc(Br)s3)N2C1=O |  |  |  |  |  |  |  |  |  |  |  |  |  |  | 6.77
14 | CCc1ccc([C@@H]2c3[nH]c4ccccc4c3C[C@@H]3C(=O)N(CC)C(=O)N23)o1 |  | 85.8 |  | < 6.00 | 7.00 | < 4.70 | 12 | Dose-dependent effect | 6.65 | < 5.00 | < 4.70 | < 4.70 | > 118 | 8.07 | 
15 | CC(C)(C)Oc1ccc(Cc2[nH]c(-c3ccco3)c3c(=O)c4ccccc4oc23)cc1 |  |  |  |  |  |  |  |  |  |  |  |  |  |  | 6.62
16 | CCN1C(=O)[C@@H]2Cc3c([nH]c4ccccc34)[C@@H](c3ccc(C)o3)N2C1=O |  | 85.4 |  | 7.21 | 8.40 | < 4.70 | 0.4 | Dose-dependent effect | 6.72 | < 5.00 | < 4.70 | < 4.70 | 6 | 7.98 | 
17 | CCc1ccc(C(=O)c2[nH]c3ccccc3c2CCNc2ccc(-c3ccccn3)cn2)s1 |  | 25.2 | Stable |  |  |  |  |  |  |  |  |  |  |  | 
